This is an account of results in ChEMBL document CHEMBL1221207, “Expanding the promiscuity of a natural-product glycosyltransferase by directed evolution” (Nat Chem Biol, 2007).

The test system of experiment [1] is T1, Oleandomycin glycosyltransferase (Streptomyces antibioticus), Q53685 [A242V].
T1 sequence (whole entry): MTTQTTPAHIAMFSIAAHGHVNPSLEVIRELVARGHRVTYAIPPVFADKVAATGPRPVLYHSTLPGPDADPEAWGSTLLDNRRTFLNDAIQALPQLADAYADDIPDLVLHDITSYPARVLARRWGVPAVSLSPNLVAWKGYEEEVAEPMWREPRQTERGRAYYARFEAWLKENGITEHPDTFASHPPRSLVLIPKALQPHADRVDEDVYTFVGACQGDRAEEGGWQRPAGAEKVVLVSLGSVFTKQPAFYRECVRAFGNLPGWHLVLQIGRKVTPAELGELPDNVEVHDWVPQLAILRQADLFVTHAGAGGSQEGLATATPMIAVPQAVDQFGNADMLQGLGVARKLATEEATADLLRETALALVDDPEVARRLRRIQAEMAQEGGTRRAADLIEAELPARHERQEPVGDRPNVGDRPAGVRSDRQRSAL
The experiment is described as follows: Activity of Streptomyces antibioticus OleD A242V mutant assessed as as rate of glucoside formation measured as nanomoles of product formed per minute per mg of enzyme.

For experiment [2], the system named is T2, Oleandomycin glycosyltransferase (Streptomyces antibioticus), Q53685 [P67T,S132F,A242V].
T2 sequence (whole entry): T1 sequence (whole entry) with P67T, S132F
Put plainly: Activity of Streptomyces antibioticus OleD P67T/S132F/A242V mutant assessed as as rate of glucoside formation measured as nanomoles of product formed per minute per mg of enzyme.

Experiment [3] shares this test system. Put plainly: Activity of Streptomyces antibioticus OleD P67T/S132F/A242V mutant assessed as conversion rate of compound to produce glucoside 3 using NDP sugar donor-UDP-3-deoxy-glucose after 3 hrs by HPLC. The procedure, abridged: (§1)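 End-point donor-specificity assay with purified OleD enzyme. Percentage conversion was read after 3 h. Quenched reactions were run by reverse-phase C18 HPLC with a 10–90% CH3CN gradient in 0.1% formic acid/H2O over 20 min at 1 ml min–1, with detection at 254 nm. Products were identified by LC-MS, by comparison to standards where available, and by fluorescence.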

Experiment [4] has as its target T3, Oleandomycin glycosyltransferase (Streptomyces antibioticus) (UniProt Q53685).
T3 sequence (whole entry): T1 sequence (whole entry) with V242A
Put plainly: Activity of Streptomyces antibioticus wild-type OleD assessed as conversion rate of compound to produce glucoside 3 using NDP sugar UDP-glucose after 3 hrs by HPLC. The method, boiled down: as §1

In experiment [5] the test system is T2, Oleandomycin glycosyltransferase (Streptomyces antibioticus), Q53685 [P67T,S132F,A242V]. Put plainly: Activity of Streptomyces antibioticus OleD P67T/S132F/A242V mutant assessed as conversion rate of compound to produce glucoside 3 using NDP sugar UDP-6-deoxy-glucose after 3 hrs by HPLC. The procedure, abridged: as §1
Experiment [6] shares this test system. Put plainly: Activity of Streptomyces antibioticus OleD P67T/S132F/A242V mutant assessed as conversion rate of compound to produce glucoside 3 using NDP sugar UDP-glucose after 3 hrs by HPLC. The procedure, abridged:
as §1

For experiment [7] the test system is unchanged. Put plainly: Activity of Streptomyces antibioticus OleD P67T/S132F/A242V mutant assessed as conversion rate of compound to produce glucoside 3 using NDP sugar donor UDP-6-thio-glucose after 3 hrs by HPLC. The procedure, abridged: as §1
Experiment [8] has as its system T4, Oleandomycin glycosyltransferase (Streptomyces antibioticus), Q53685 [S132F].
T4 sequence (whole entry): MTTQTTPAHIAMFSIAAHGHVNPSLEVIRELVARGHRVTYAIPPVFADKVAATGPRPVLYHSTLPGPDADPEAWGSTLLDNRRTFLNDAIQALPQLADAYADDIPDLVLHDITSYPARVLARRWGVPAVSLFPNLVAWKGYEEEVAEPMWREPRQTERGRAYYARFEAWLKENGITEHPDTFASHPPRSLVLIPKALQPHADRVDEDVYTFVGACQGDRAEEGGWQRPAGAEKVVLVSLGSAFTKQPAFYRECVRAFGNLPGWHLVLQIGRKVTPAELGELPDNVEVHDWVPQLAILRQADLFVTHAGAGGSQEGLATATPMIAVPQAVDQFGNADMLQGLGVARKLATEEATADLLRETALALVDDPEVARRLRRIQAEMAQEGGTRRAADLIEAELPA
The experiment is described as follows: Activity of Streptomyces antibioticus OleD S132F mutant assessed as conversion rate of compound to produce glucoside 3 using NDP sugar donor UDP-glucose after 3 hrs by HPLC. The procedure, abridged:
as §1

The target in experiment [9] is T3, Oleandomycin glycosyltransferase (Streptomyces antibioticus). The experiment is described as follows: Activity at Streptomyces antibioticus wild-type OleD assessed as as rate of glucoside formation measured as nanomoles of product formed per minute per mg of enzyme.
Experiment [10] relates to T2, Oleandomycin glycosyltransferase (Streptomyces antibioticus), Q53685 [P67T,S132F,A242V]. The experiment is described as follows: Activity of Streptomyces antibioticus OleD P67T/S132F/A242V mutant assessed as conversion rate of compound to produce glucoside 3 using NDP sugar UDP-xylose after 3 hrs by HPLC. The procedure, abridged: as §1
In experiment [11] the target is T3, Oleandomycin glycosyltransferase (Streptomyces antibioticus). The experiment is described as follows: Activity of Streptomyces antibioticus OleD […] mutant assessed as as rate of glucoside formation measured as nanomoles of product formed per minute per mg of enzyme.
In experiment [12] the test system is T1, Oleandomycin glycosyltransferase (Streptomyces antibioticus), Q53685 [A242V]. Put plainly: Activity of Streptomyces antibioticus OleD A242V mutant assessed as conversion rate of compound to produce glucoside 3 using NDP sugar donor UDP-6-azido-glucose after 3 hrs by HPLC. The procedure, abridged:
as §1

Where a chain is given by its changes, count along the chain named.

With `Cc1cc(=O)oc2cc(O)ccc12`, the Activity in [1] came to 5.4 nmol/min; in [2], 84 nmol/min; in [3], 8%; in experiment [4], 13.9%; in [5] it was 85%; in [6], 96.4%. Also, the Activity is 47% in experiment [7]; 48% in experiment [8]; 2.5 nmol/min in [9]; 31% in [10]; 6.3 nmol/min in experiment [11]; 2% in experiment [12].
